Reference: ChEMBL document CHEMBL1124216, “A novel class of potential central nervous system agents. 3-Phenyl-2-(1-piperazinyl)-5H-1-benzazepines” (1988)

Key:
Assay type in all cases: functional
Mus musculus [1] = experiment: Antireserpine activity (RES) of mice after peroral administration of 50 mg/kg of compound; Moderate inhibition (51-71%); settings: route oral
Mus musculus [2] = experiment: Antiexploratory activity (EXPL) of mice determined by an antimex activity meter, 50 mg/kg of dose was administered perorally; Moderate inhibition (51-71%); settings: route oral
Mus musculus [3] = experiment: Antiexploratory activity (EXPL) of mice determined by an antimex activity meter,100 mg/kg of dose was administered perorally; Slight inhibition (31-50%)
Mus musculus [4] = experiment: Antimaximal electroshock seizure (MES) activity in mice after peroral administration of 100 mg/kg of compound; 3/5; settings: route oral
Mus musculus [5] = experiment: Antimaximal electroshock seizure activity was determined in mice when administered perorally; settings: po
Mus musculus [6] = experiment: Antipentylene tetrazole activity was determined in mice when administered perorally; settings: po
Method in brief: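 Groups of five male Std-ddY mice received compound orally in 0.5% tragacanth, then pentylenetetrazole 175 mg/kg ip. Blockade of the tonic extensor component scored as anticonvulsant. ED50 was the dose protecting 50% of animals (Litchfield-Wilcoxon).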

Mus musculus [7] = experiment: Antireserpine activity (RES) of mice after peroral administration of 100 mg/kg of compound; No inhibition; settings: route oral
Mus musculus [8] = experiment: Antitremorine activity(TRM) of mice after peroral administration of 100 mg/kg of compound; No inhibition; settings: route oral
Mus musculus [9] = experiment: Antiexploratory activity (EXPL) of mice determined by an antimex activity meter, 50 mg/kg of dose was administered perorally; No inhibition; settings: route oral
Mus musculus [10] = experiment: Antitremorine activity(TRM) of mice after peroral administration of 50 mg/kg of compound; No inhibition; settings: route oral
Mus musculus [11] = experiment: Antimaximal electroshock seizure (MES) activity in mice after peroral administration of 100 mg/kg of compound; 0/5; settings: route oral
Mus musculus [12] = experiment: Antimaximal electroshock seizure (MES) activity in mice after peroral administration of 100 mg/kg of compound; 2/5; settings: route oral
Mus musculus [13] = experiment: Antiexploratory activity (EXPL) of mice determined by an antimex activity meter, 100 mg/kg of dose was administered perorally; No inhibition; settings: route oral
Mus musculus [14] = experiment: Antiexploratory activity (EXPL) of mice determined by an antimex activity meter, 100 mg/kg of dose was administered perorally; Moderate inhibition (51-71%); settings: route oral
Mus musculus [15] = experiment: Antireserpine activity (RES) of mice after peroral administration of 100 mg/kg of compound; Moderate inhibition (51-71%); settings: route oral
Mus musculus [16] = experiment: Antitremorine activity(TRM) of mice after peroral administration of 100 mg/kg of compound; Slight inhibition (31-50%); settings: route oral
Mus musculus [17] = experiment: Exploratory activity of mice determined by an antimex activity meter, 50 mg/kg of dose was administered perorally; settings: Mus musculus, po
Method in brief: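 Male Std-ddY mice (20-25 g), five per dose; compound in 0.5% aqueous tragacanth given orally. Two hours later each mouse placed in an Animex activity meter cage and locomotor activity counted for 3 min. Mean suppression expressed as percent inhibition of control; ED50 by Litchfield-Wilcoxon.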

Mus musculus [18] = experiment: 3,4 -Dihydroxy phenylacetic acid (DOPAC) levels in mouse brain at 10 mg/kg dose.
Method in brief: (§1)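 Male Std-ddY mice, 20-25 g, dosed orally with compound in 0.5% aqueous tragacanth. DOPAC was measured fluorometrically after purification by column chromatography on Sephadex G-10 and QAE-Sephadex. Brains from five mice per compound were pooled for each determination.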

Mus musculus [19] = experiment: Antiexploratory activity (EXPL) of mice determined by an antimex activity meter, 10 mg/kg of dose was administered perorally; No inhibition; settings: route oral
Mus musculus [20] = experiment: 3,4 -Dihydroxy phenylacetic acid (DOPAC) levels in mouse brain at 50 mg/kg dose.; method in brief: as §1
Mus musculus [21] = experiment: The homovanillic acid (HVA) levels in mouse brain at 50 mg/kg of dose.
Method in brief: (§2)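 Mice dosed orally in 0.5% aqueous tragacanth; brains of five mice per compound pooled. Homovanillic acid measured in brain extracts and reported as brain level.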

Canis familiaris = experiment: Inhibition of apomorphine induced emesis in dogs at 1 mg/kg of dose.; settings: Canis lupus familiaris
Method in brief: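 Beagle dogs (10-15 kg), groups of three, given compound po in a gelatin capsule; 2 h later apomorphine hydrochloride 0.3 mg/kg sc. Vomiting counted for 1 h; mean inhibition as percent of control. ED50 is the dose giving 50% inhibition of emesis, by Litchfield-Wilcoxon.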

Mus musculus [22] = experiment: Antiexploratory activity (EXPL) of mice determined by an antimex activity meter, 50 mg/kg of dose was administered perorally; potent inhibition; settings: route oral
Mus musculus [23] = experiment: Exploratory activity of mice determined by an antimex activity meter, 10 mg/kg of dose was administered perorally; settings: route oral
Mus musculus [24] = experiment: The homovanillic acid (HVA) levels in mouse brain at 10 mg/kg of dose.; method in brief: as §2
Mus musculus [25] = experiment: Antireserpine activity (RES) of mice after peroral administration of 50 mg/kg of compound; Slight inhibition (31-50%); settings: route oral
Mus musculus [26] = experiment: Antitremorine activity(TRM) of mice after peroral administration of 100 mg/kg of compound; Moderate inhibition (51-71%); settings: route oral
Mus musculus [27] = experiment: Antimaximal electroshock seizure (MES) activity in mice after peroral administration of 10 mg/kg of compound; 0/5; settings: route oral
Mus musculus [28] = experiment: Antitreserpine activity(RES) of mice after peroral administration of 100 mg/kg of compound; Moderate inhibition (51-71%); settings: route oral
Mus musculus [29] = experiment: Antimaximal electroshock seizure (MES) activity in mice after peroral administration of 100 mg/kg of compound; 4/5; settings: route oral
Mus musculus [30] = experiment: Antiexploratory activity (EXPL) of mice determined by an antimex activity meter, 100 mg/kg of dose was administered perorally; Potent inhibition; settings: route oral

## CN1CCN(C2=Nc3ccccc3CC=C2c2ccc(O)cc2)CC1
Mus musculus [1]
  inhibition in vivo at 50 mg/kg: 51%
Mus musculus [2]
  inhibition in vivo at 50 mg/kg: 51%

## Cc1ccc2c(c1)CC=C(c1ccccc1)C(N1CCN(CCO)CC1)=N2.O=C(O)/C=C/C(=O)O
Mus musculus [3]
  Inhibition: 31%
Mus musculus [4]
  Activity: 3
Mus musculus [5]
  ED50: 103 mg/kg
Mus musculus [6]
  ED50: 39.4 mg/kg
Mus musculus [7]
  inhibition in vivo at 100 mg/kg: < 30%
Mus musculus [8]
  inhibition in vivo at 100 mg/kg: < 30%

## O=C(c1ccc(F)cc1)C1CCN(C2=Nc3ccccc3CC=C2c2ccc(Cl)cc2)CC1
Mus musculus [9]
  inhibition in vivo at 50 mg/kg: < 30%
Mus musculus [10]
  inhibition in vivo at 50 mg/kg: < 30%
Mus musculus [11]
  Activity: 0
Mus musculus [7]
  inhibition in vivo at 100 mg/kg: < 30%

## CCN1CCN(C2=Nc3ccc(Br)cc3CC=C2c2ccc(Cl)cc2)CC1.O=C(O)/C=C/C(=O)O
Mus musculus [12]
  Activity: 2
Mus musculus [13]
  inhibition in vivo at 100 mg/kg: < 30%
Mus musculus [7]
  inhibition in vivo at 100 mg/kg: < 30%
Mus musculus [8]
  inhibition in vivo at 100 mg/kg: < 30%

## CN1CCN(C2=Nc3ccccc3CC=C2c2ccccc2Cl)CC1.Cl.Cl
Mus musculus [14]
  inhibition in vivo at 100 mg/kg: 51%
Mus musculus [15]
  inhibition in vivo at 100 mg/kg: 51%
Mus musculus [11]
  Activity: 0
Mus musculus [16]
  inhibition in vivo at 100 mg/kg: 31%

## CCN1CCN(C2=Nc3ccccc3CC=C2c2ccc(F)cc2)CC1.Cl.Cl
Mus musculus [17]
  inhibition in vivo at 50 mg/kg: 86.8%
Mus musculus [18]
  Control: 287%
Mus musculus [19]
  inhibition in vivo at 10 mg/kg: < 30%
Mus musculus [20]
  Control: 345%
Mus musculus [21]
  Control: 461%
Canis familiaris
  inhibition in vivo at 1 mg/kg: 100%
Mus musculus [22]
  inhibition in vivo at 50 mg/kg: > 71%
Mus musculus [23]
  inhibition in vivo at 10 mg/kg: 10.6%
Mus musculus [24]
  Control: 432%
Mus musculus [25]
  inhibition in vivo at 50 mg/kg: 31%

## COc1ccc2c(c1)CC=C(c1ccccc1)C(N1CCN(C)CC1)=N2.Cl.Cl
Mus musculus [19]
  inhibition in vivo at 10 mg/kg: < 30%
Mus musculus [26]
  inhibition in vivo at 100 mg/kg: 51%
Mus musculus [27]
  Activity: 0
Mus musculus [28]
  inhibition in vivo at 100 mg/kg: 51%
Mus musculus [29]
  Activity: 4
Mus musculus [30]
  inhibition in vivo at 100 mg/kg: > 71%
